rRNA inh HTS = selective bacterial rRNA inhibition in E. coli; 1.6% of 350,000 active; GFP signal change (wild-type ribosome), % (no concentration beside the values); E. coli WT GFP vs humanized-ribosome RFP mutants, fluorescence, 24 h; stronger effect = lower value; DMSO median 0, no signal -100; AID 720706;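 active = significant combined selectivity score with lowered wild-type GFP, culture density cut under 30%, mutant RFP and density less affected; inactive = any of these conditions unmet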
RAD54 inh = blocks human RAD54 Holliday junction branch migration; Q92698; FAM/BHQ fluorescence; inhibition, % at 10.4 µM; 0.14% of 360,000 active; AID 602329;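 active = mean normalized replicate activity at least 40 and at least half of replicates scoring 40 or more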;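 note: 0% = median of neutral control wells and 100% = median of positive control wells; inhibitors cause a drop in the FAM fluorescence signal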
AF4-AF9 inh = MLL-AF4/AF9 protein interaction inhibition | P42568 | AlphaScreen, biotin-AF4 peptide binding to FLAG-AF9 | inhibition, % at 10 µM | 0.47% of 350,000 active | AID 651704;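 active = every replicate reaching a set inhibition limit, whatever the replicate mean, cut at about 25% in these data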;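 note: 0% = plate neutral control median and 100% = total signal loss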
INS-1E GSIS act = GLuc luminescence reporter in INS-1E cells, primary screen for activators of glucose-dependent secretion of insulin. INS-1E GLuc reporter insulin secretion, 2-3 h. activation, % at 16.6 µM. 0.61% of 370,000 active;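 active = lowest replicate activation of at least 40%, so every replicate reaches that level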;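 note: 0% = median of neutral control wells and 100% = median of IBMX positive control wells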
E-selectin induc = induces E-selectin expression in human endothelial cells | P16581 | HUVEC E-selectin immunofluorescence imaging; normalized: neutral wells 0, TNF-alpha wells 100 | activation, % at 7.58 µM | 0.37% of 260,000 active | AID 686992;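 active = mean E-selectin-positive cell signal at least 10% of the positive control, reached in at least 60% of replicates, without over 20% cell loss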
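System: HUVEC, human umbilical vein endothelial cells; quantity: 3,000 cells/well; buffer or medium: EGM-2 medium, gelatin-coated wells; dosing: single-point compound dose; detection: immunofluorescence imaging; evaluation: % PE-positive cells; benchmarks: TNF-alpha, DMSO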
RAD52 anneal inh = inhibitors of human RAD52 DNA annealing. P43351. recombinant RAD52 DNA annealing, FRET fluorescence. inhibition, % at 18.7 µM. 0.46% of 360,000 active;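 active = every replicate showing at least 50% inhibition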
Target sequence (P43351 whole entry, looked up): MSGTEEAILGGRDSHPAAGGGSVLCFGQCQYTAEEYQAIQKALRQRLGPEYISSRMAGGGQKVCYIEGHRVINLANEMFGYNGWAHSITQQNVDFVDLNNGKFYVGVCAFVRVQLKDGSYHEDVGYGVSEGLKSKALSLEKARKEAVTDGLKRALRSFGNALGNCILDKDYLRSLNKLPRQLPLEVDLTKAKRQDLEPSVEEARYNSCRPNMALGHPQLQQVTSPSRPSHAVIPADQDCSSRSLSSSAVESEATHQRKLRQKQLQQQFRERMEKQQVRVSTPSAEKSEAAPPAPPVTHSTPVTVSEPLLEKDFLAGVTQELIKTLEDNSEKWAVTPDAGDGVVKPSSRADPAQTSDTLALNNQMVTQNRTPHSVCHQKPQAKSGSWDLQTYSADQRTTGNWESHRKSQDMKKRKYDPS
* hit, by the source's call; u = inconclusive; x = no result given. An excerpt weighted towards active compounds, which were near 2.6% of everything screened.

SMILES	rRNA inh HTS	RAD54 inh	AF4-AF9 inh	INS-1E GSIS act	E-selectin induc	RAD52 anneal inh
COc1ccc(C=O)cc1Cn1cnc2c(cnn2C)c1=O	20	x	-3	7	0	-11
NC(=O)COC(=O)c1ccccc1Oc1ccccc1	4	x	-1	46*	0	-15
COc1ccc(NCc2ccc(OC)c(Cn3ccnc3)c2)c(OC)c1	-7	0	34*	27	0	-20
O=C1C(=Cc2cccn2-c2ccccc2)C(=O)c2ccccc21	x	-12	x	72*	-3	x
CC(=O)Nc1cccc(C(=O)OCC(=O)c2ccccc2Cl)c1	-24*	x	0	-7	x	-2
O=c1c2cc(F)ccc2[nH]c(=S)n1Cc1ccc(F)cc1	-32	1	0	9	0	-22
COC(=O)c1c(C)[nH]c(C(=O)C(C)OC(=O)C2CC(=O)N(c3ccc(C)cc3)C2)c1C (centres undefined)	-23*	-1	2	-53	x	-43
Cc1cccc(C)c1NC(=O)CN1CCCC1	5	x	-2	7	0	-9
C[C@H]1CN([C@@H](C)CO)C(=O)c2cc(NC(=O)C3CC3)ccc2O[C@H]1CN(C)S(=O)(=O)c1ccc(F)cc1	1	-3	0	-1	0	-2
O=C(COc1ccc(/C=C\[N+](=O)[O-])cc1)N1CCOCC1	18	x	-7	-57	0	-7
CCCN1C(=O)/C(=C2/C=Cc3ccccc3N2CC)SC1=S	16	5	26*	-2	1	-9
Cc1noc(C)c1S(=O)(=O)Nc1ccc2c(c1)C(=O)N([C@@H](C)CO)C[C@@H](C)[C@@H](CN(C)CC1CC1)OCCCC[C@@H](C)O2	4	x	5	20	0	31
COc1ccc(CCNC(=O)c2ccc(CSc3ccccc3)o2)cc1	-37*	x	-4	-31	x	-1
COC(=O)c1sc(-c2ccccc2)cc1NC(=O)C1CC1	-27*	x	8	10	7	9
COc1cc(/C=N/NC(=O)c2ccc(NS(=O)(=O)c3cccs3)cc2)cc(OC)c1O	-1	-10	2	-3	2	-4
COc1ccc(/C=C(\CC(=O)O)c2nc3ccccc3s2)cc1O	-25*	-10	1	2	1	-25
C/C=C/c1ccccc1[C@@H]1[C@@H](C#N)N(c2nc(CC)cs2)[C@H]1CO	-8	x	9	-4	0	-38
CC1CCN(C(=O)CSc2nc(=O)n3cc(Cl)ccc3n2)CC1	-2	x	-3	78*	1	-36
Cc1cc(OCCCCOc2ccc(S(N)(=O)=O)c(C)c2)ccc1S(N)(=O)=O	-19*	-2	-2	4	0	-16
COc1ccc(OC(=O)N(C)C[C@@H]2OCc3cn(nn3)CCCC(=O)N([C@H](C)CO)C[C@@H]2C)cc1	0	x	x	11	1	x
Cc1ccc(NS(=O)(=O)c2cccc(C(=O)Nc3cccnc3)c2)c(C)c1	-45*	1	0	-24	0	-19
O=C(CNC(=S)N(Cc1ccccc1F)C1CCCCC1)NCC1CCCO1 (centres undefined)	-32*	x	-4	4	u	-14
CN(C)C(CNc1ncnc2sc3c(c12)CCCCC3)c1ccco1 (centres undefined)	-38*	x	8	4	0	1
CCCCn1nc(C(=O)NCC2COc3ccccc3O2)c2ccccc2c1=O (centres undefined)	-36*	-2	-1	-36	0	-15
[N-]=[N+]=NC[C@H](Cc1ccccc1)N1CC[C@@H](OCc2ccccc2)CCC1=O	-25*	-13	-1	x	0	-15
SMILES	rRNA inh HTS	RAD54 inh	AF4-AF9 inh	INS-1E GSIS act	E-selectin induc	RAD52 anneal inh
C[C@H](CO)N1C[C@H](C)[C@@H](CN(C)C(=O)C2CC2)Oc2cc(-c3ccccc3)ccc2S1(=O)=O	-3	x	x	-2	1	x
CCN(c1ccccc1)c1ncnc2c1cnn2-c1ccccc1	-4	3	28*	3	0	-6
CC(=NNC(=S)N(Cc1ccccn1)Cc1ccccn1)c1cnccn1	-16*	x	2	37	2	-17
CC1CN(S(=O)(=O)c2cccc(C(=O)N=c3sccn3C)c2)CC(C)O1 (centres undefined)	-21*	-7	u	23	-2	-6
Cc1ccc(NC(=O)c2ccc(CSc3ccccn3)cc2)c(O)c1	-36*	x	-12	1	1	-6
C[C@H](CO)N1C[C@H](C)[C@H](CN(C)C(=O)NC2CCCCC2)Oc2ncc(-c3cc4ccccc4o3)cc2C1=O	-1	1	6	-20	0	18
COc1ccc(-c2ccc(C(=O)C3CC3)cc2)cc1	3	1	-1	-6	0	-11
COc1ccccc1C1OCC(C)([N+](=O)[O-])CO1 (centres undefined)	7	1	-8	2	0	-6
COc1ccc(CCn2nnc(-c3ccc(NC(C)=O)c(Cl)c3)n2)cc1	x	-4	x	81*	x	x
N/C(=N\C(=S)Nc1ccccc1)c1ccccc1	5	-19	43*	0	0	-5
COc1ccc(C#Cc2ccc3c(c2)[C@@H]2[C@@H](CCN2S(=O)(=O)c2cccc(OC)c2)[C@@H](CO)N3C)cc1	-1	5	0	12	0	67*
CC1CCN(C2=C(NS(=O)(=O)c3ccccc3)C(=O)c3ccccc3C2=O)CC1	-24*	x	57*	14	1	-8
CCOc1cccc(-c2cc(N3CCN(CCO)CC3)n3nccc3n2)c1	3	11	2	9	2	18
C[C@H]1CN([C@@H](C)CO)C(=O)c2cccc(NC(=O)C3CC3)c2O[C@H]1CN(C)Cc1ccccc1	9	0	-3	32	27*	2
O=C(NCc1ccncc1)[C@H]1N[C@H]2c3ccc(/C=C/c4ccccc4)c(=O)n3C[C@H]2[C@@H]1CO	-2	5	4	6	1	-19
FC(F)(F)c1ccc(Sc2n[nH]c(C(F)(F)F)n2)nc1	-1	-14	-7	2	0	-10
COc1ccccc1CN1CC(C(=O)N(C)Cc2[nH]c3ccccc3c2C)CCC1=O (centres undefined)	-2	10	4	-17	119*	-16
CSc1ccccc1NC(=S)N/N=C/c1cccn1Cc1cccc(C)c1	12	x	6	6	0	7
Cc1ccc(-c2nc(C#N)c(N3CCC(C)CC3)o2)cc1	1	-14	28*	1	0	-7
CCCCNC(=O)c1onc(CSc2cc(C)ccc2C)c1C(=O)O	-40*	-8	-8	-3	0	0
CC(=NNC(=S)N1CCN(c2ccccn2)CC1)c1ccccn1	x	x	14	x	x	21
COc1ccc(C2CC(=O)Oc3c(C(CCN4CCOCC4)c4cc(OC)c(OC)c(OC)c4)c(OC)cc(OC)c32)cc1 (centres undefined)	-8	2	18	-47	1	-31
CCOc1ccc2oc(C(=O)NCC(c3ccco3)N(C)C)c(C)c2c1 (centres undefined)	-3	-3	6	12	0	-1

Screening results from PubChem.
